The text below walks through data of PubChem BioAssay.

Unmarked numbers belong to inactive results. Inconclusive results are not listed. Active and inactive are the calls of the source.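 How the source made its calls, unless noted: active means viability at or below 27.92% in each of two runs, the all-compound median minus 4 SD; inconclusive means no clear call, values can overlap the other calls; inactive means the rest.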

A short description of assay [1]: OD615 S. cerevisiae growth inhibition, permissive medium, pilot counter-assay, permissive growth control for S. cerevisiae lifespan shortening project (AID 705;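 active means growth inhibition above 25% in both replicates, a cutoff set 3 SD above the mean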). As to conditions: OD615, 24 h, at 10 µM, active compounds read high. The method, boiled down:
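System: S. cerevisiae with engineered DeaD lifespan system / Measured by: absorbance (optical density) at 615 nm / Read-out: reduction in yeast growth (OD615) / Times: 4 h cell pre-growth, 24 h exposure at 30 °C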

Assay [2] can be described thus: Restrictive medium S. cerevisiae growth inhibition, OD615, pilot screen of yeast lifespan reduction project, restrictive growth control (AID 706;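 active means growth inhibition above a set limit, 3 SD over mean compound inhibition, in both replicates, cut at about 43% in these data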;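 further: modified DeaD lifespan yeast strain shifted to restrictive glucose medium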). As to conditions: OD615, 48 h, at 10 µM, active compounds read high. The method, boiled down:
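System: Engineered S. cerevisiae DeaD strain | Buffer or medium: Glucose-based CSMM-D restrictive medium | Schedule: 4 h pre-incubation, 48 h exposure at 30 °C | Technique: Optical density at 615 nm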

Assay [3] in a line: viability gain of MRP-1-high H69AR cells under doxorubicin, pilot screen, MRP-1 activator project, CellTiter-Glo, duplicate (AID 807;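 active means viability increase at or above a cutoff of the median across tested compounds plus 3 SD, cut at about 8.5% in these data, passing the limit was not always enough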;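 further: compound pretreatment 18-22 h then 72 h combined with doxorubicin; 0% = doxorubicin alone and 100% = vehicle without doxorubicin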). The note with it: H69AR viability with doxorubicin, CellTiter-Glo luminescence; at 10 µM; active compounds read high.
Assay [4] is described as follows: growth suppression of beta-catenin knockout HCT116, pilot screen, human colon tumor cells (AID 823;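 active means cell viability at or below a set limit in both duplicate runs, the limit being the all-compound median minus 4 SD, cut at about 23% in these data, passing the limit was not always enough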;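 further: 0% = wells killed by 20 µM Hyamine and 100% = untreated DMSO cell wells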). The note with it: CellTiter-Glo, 60 h, at 10 µM, active compounds read low.
Assay [5] is described as follows: growth suppression of PTEN-deleted HCT116, pilot screen, cell-based, HCT116 clonal line, CellTiter-Glo (AID 824).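 Further: 0% = 20 µM Hyamine control and 100% = vehicle cell control.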 The note with it: 60 h, at 10 µM, active compounds read low. On the technique in general: ATP-based viability assays read luminescence as a measure of living cells.
Assay [6] can be described thus: inhibitors of the yeast RAM network, pilot screen, dse1pr::URA3 reporter, 5-FOA selection (AID 869;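 active means inhibition over a set limit, the all-compound mean plus 3 SD, in both replicate runs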;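 further: 0% = DMSO wells with no growth and 100% = 10 µM 1-NA-PP1 with full growth; RAM network block rescues cells from 5-FOA so hits raise OD615 growth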). The note with it: S. cerevisiae dse1pr::URA3 5-FOA growth, OD615, 2 d; at 10 µM; active compounds read high; strain carries analog-sensitive mutant Cbk1 kinase.
Assay [7] can be described thus: RAM signaling pathway blockade in yeast – S. cerevisiae, Pdr1DBD-CYC8 efflux-inhibited sensitized strain, primary screen (AID 1298;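 active means RAM network inhibition above 8.4% in each of two replicates, 3 SD over the compound average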;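 further: 0% = DMSO untreated cells without growth and 100% = 10 µM 1-NA-PP1 full growth; higher means more yeast growth rescued from 5-FOA killing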). The note with it: S. cerevisiae cbk1-as DSE1-URA3 strain, 5-FOA growth OD615, 2 d; at 50 µM; active compounds read high.

For `Cc1cc(Nc2ncc(Cl)cc2Cl)n(-c2ccccn2)n1`, the growth inhibition is -1.14% in assay [1] and 3.23% in assay [2]. Further, the viability increase in assay [3] was -5.35%. Besides, the viability in assay [4] was 89.3%; in assay [5], 76.5%. In assay [6], the inhibition was 1.93%. The RAM network inhibition in assay [7] was 4.08%.
As to `O=C(Nc1ccccc1Cl)N1CCN(c2ccccn2)CC1`, the growth inhibition was -6.09% in assay [1] and -5.88% in assay [2]. Also, the viability increase in assay [3] was -0.46%. For the same molecule, the viability is 103% in assay [4] and 109% in assay [5]. Further, the inhibition in assay [6] is 1.91%. Moreover, the RAM network inhibition in assay [7] was 4.61%.
Take `Cc1cc(C)n(CC(O)Cn2c3ccccc3c3ccccc32)c(=O)n1` (stereo unspecified): the results for the growth inhibition in assay [1] and in assay [2] were -7.41% and -12.9%, respectively. Also, the viability increase in assay [3] was -2.44%. Moreover, the viability in assay [4] is 90%; in assay [5], 91.5%. The inhibition in assay [6] was 1.3%. The RAM network inhibition in assay [7] is 5.3%.
For the molecule `Cc1ccc(O)c(C(=O)CC(=O)c2cccc(F)c2)c1`, the growth inhibition in assay [1] is 35.8% (active); in assay [2], 50% (active). In assay [3], the viability increase is -7.04%. Moreover, the viability was 40.6% in assay [4] and 47.4% in assay [5]. Further, the inhibition in assay [6] is -0.695%. Moreover, the RAM network inhibition in assay [7] is -1.45%.
Turning to `COc1ccc(-n2nnnc2S(=O)(=O)CC(=O)N2CCCCC2)cc1`, the growth inhibition is -2.05% in assay [1] and 6.43% in assay [2]. In addition, the viability increase in assay [3] is -9.59%. Further, the results for the viability in assay [4] and in assay [5] were 1.47% (active) and 2.74% (active), respectively. In addition, in assay [6], the inhibition is 0.75%. In addition, the RAM network inhibition in assay [7] is -0.17%.
With `CCOC(=O)CCc1c(C)c2c(C)nn(-c3ccccc3)c2[nH]c1=O`, the values for the growth inhibition in assay [1] and in assay [2] were -2.26% and -0.33%, respectively. In addition, the viability increase in assay [3] is -1.19%. Besides, the results for the viability in assay [4] and in assay [5] were 99% and 95.9%, respectively. For the same molecule, in assay [6], the inhibition is 1.65%. Also, the RAM network inhibition in assay [7] was 1.84%.
As for `Cn1c(NC(=O)c2cc(Cl)ccc2Cl)cc(=O)n(C)c1=O`, the growth inhibition in assay [1] was 4.47%; in assay [2] it was 3.21%. Moreover, in assay [3], the viability increase was -2.52%. For the same molecule, the viability in assay [4] is 99.9%; in assay [5], 94.7%. The inhibition in assay [6] was 1.17%. Also, the RAM network inhibition in assay [7] was 1.45%.
`O=C(Nc1ccc(Br)cc1)c1cnccn1`: the growth inhibition was -12.7% in assay [1] and -21.8% in assay [2]. In addition, in assay [3], the viability increase was -0.6%. Moreover, the viability is 98.1% in assay [4] and 94.4% in assay [5]. In addition, the inhibition in assay [6] is 1.59%. For the same molecule, the RAM network inhibition in assay [7] is 4.87%.
As for `Cc1nc(N2CCN(c3ccccc3)CC2)c2c3c(sc2n1)CCC3`, the figures for the growth inhibition in assay [1] and in assay [2] were -0.345% and 29.8%, respectively. Further, the viability increase in assay [3] is 3%. Besides, the viability is 73.8% in assay [4] and 81.5% in assay [5]. For the same molecule, in assay [6], the inhibition was 1.38%. Besides, the RAM network inhibition in assay [7] was 1.62%.
In the case of `CCOc1ccc2nc(N3CCC(C(=O)Nc4nnc(CC)s4)CC3)sc2c1`, the growth inhibition in assay [1] was -13.1%; in assay [2] it was -21.7%. The viability increase in assay [3] is -0.45%. The viability in assay [4] was 95.8%; in assay [5] it was 95.1%. Further, the inhibition in assay [6] was 2.67%. Besides, in assay [7], the RAM network inhibition was 6.98%.
Consider `O=C(NCc1ccc2c(c1)OCO2)C1CC(=O)N(CCc2ccccc2)C1` (stereo unspecified), for which the values for the growth inhibition in assay [1] and in assay [2] were 0.26% and 0.755%, respectively. For the same molecule, the viability increase in assay [3] was -0.29%. The viability in assay [4] is 96.1%; in assay [5] it was 95.7%. Besides, the inhibition in assay [6] was 2.38%. In assay [7], the RAM network inhibition is 2.32%.
For the molecule `Cc1ccc2oc(=O)c3cnn(CC(=O)NC4CCN(Cc5ccccc5)CC4)c3c2c1`, the growth inhibition was -4.11% in assay [1] and 0.24% in assay [2]. Moreover, in assay [3], the viability increase was -3.78%. Further, the viability in assay [4] was 88.3%; in assay [5] it was 92%. Moreover, the inhibition in assay [6] is 1.77%. Further, the RAM network inhibition in assay [7] was 0.57%.
As for `CC(C)c1ccccc1NC(=O)CCCC(=O)O`, the results for the growth inhibition in assay [1] and in assay [2] were -2.18% and -0.2%, respectively. In addition, the viability increase in assay [3] is -0.29%. Besides, the viability in assay [4] is 96.9%; in assay [5], 102%. The inhibition in assay [6] was 0.36%. The RAM network inhibition in assay [7] is 2.42%.
As for `O=C(c1cc(C2CC2)on1)N1CCOCC1`, the figures for the growth inhibition in assay [1] and in assay [2] were -4.11% and -0.575%, respectively. In assay [3], the viability increase was 0.15%. The viability was 96% in assay [4] and 98.7% in assay [5]. For the same molecule, in assay [6], the inhibition is 1.57%. The RAM network inhibition in assay [7] is 2.93%.
For `O=C(O)c1ccc(NS(=O)(=O)c2cccc3cccnc23)cc1`, the growth inhibition is -2.47% in assay [1] and 7.28% in assay [2]. In addition, the viability increase in assay [3] is -0.56%. The viability is 102% in assay [4] and 94.1% in assay [5]. Besides, in assay [6], the inhibition was 2.25%. In assay [7], the RAM network inhibition is 1.04%.
For `FC(F)(F)C12CC(c3ccccc3)=NCCN1CCN2` (stereo unspecified), the growth inhibition is -4.15% in assay [1] and 4.43% in assay [2]. In addition, the viability increase in assay [3] was -1.23%. Further, the viability in assay [4] was 102%; in assay [5], 97.9%. The inhibition in assay [6] is 1.35%. For the same molecule, the RAM network inhibition in assay [7] is -0.53%.
As to `CCCC(=O)NCCCc1nc2ccccc2n1C`, the figures for the growth inhibition in assay [1] and in assay [2] were -3.69% and -0.54%, respectively. The viability increase in assay [3] is -1.21%. The viability was 97.1% in assay [4] and 105% in assay [5]. The inhibition in assay [6] was -0.03%. The RAM network inhibition in assay [7] was 2.78%.
As to `COCCOC(=O)C1=C(C)NC2=C(C(=O)CCC2)C1c1ccc2c(c1)OCO2` (stereo unspecified), the values for the growth inhibition in assay [1] and in assay [2] were -3.56% and -17.8%, respectively. Also, the viability increase in assay [3] is -2.23%. The viability in assay [4] was 93.9%; in assay [5] it was 93%. Moreover, the inhibition in assay [6] was 1.08%. Moreover, the RAM network inhibition in assay [7] is 0.14%.

By viability is commonly meant a read-out of living cells in per cent, often relative to untreated cells. As usually defined, the inhibition is the change of the read-out against control, counted positive when it falls.
